Reference: ChEMBL document CHEMBL1123598, “Inactivation of thymidylate synthase at an alternate high-affinity binding site” (J Med Chem, 1987)

Biological target: T1, Thymidylate synthase (Lactobacillus casei) (UniProt P00469)
T1 sequence (whole entry): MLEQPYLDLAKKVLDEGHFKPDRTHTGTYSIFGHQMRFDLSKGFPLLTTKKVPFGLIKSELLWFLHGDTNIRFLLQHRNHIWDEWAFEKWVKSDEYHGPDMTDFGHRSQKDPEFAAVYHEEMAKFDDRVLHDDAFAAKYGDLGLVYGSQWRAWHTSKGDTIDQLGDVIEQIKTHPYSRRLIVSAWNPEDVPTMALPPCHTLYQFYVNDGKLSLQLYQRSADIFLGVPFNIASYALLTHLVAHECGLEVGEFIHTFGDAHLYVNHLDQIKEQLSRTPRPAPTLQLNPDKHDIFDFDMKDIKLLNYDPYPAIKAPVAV
Experiment: Kinetic constant for the inactivation of Lactobacillus casei thymidylate synthase was determined at the concentration of 60 uM in the absence of substrate
Conditions: Lacticaseibacillus casei
Summary of the method: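 Enzyme (sp act. 3.2 μM mg⁻¹ min⁻¹) incubated with inhibitor in 0.1 M phosphate buffer, pH 6.8, 30 °C, with no substrate or with substrate at the stated concentration. Aliquots were withdrawn at intervals and residual activity was measured with 50 μM substrate in a 60-s assay. k_obsd was taken from activity loss; k2 and Ka came from the double-reciprocal plot of 1/k_obsd vs 1/[inhibitor].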

## CC1=CC(=O)c2ccccc2C1=O
  k: 5 se-1
